≈ marks a conversion by molar mass, not a printed value. Calls of active or inactive are those of the source. No cut-off for these calls is given here.

For one experiment, the system named is Plasmodium falciparum. The experiment can be described thus: Antiplasmodial activity against multi drug-resistant Plasmodium falciparum K1 infected in human type A+ erythrocytes assessed as inhibition of [G-3H]hypoxanthine incorporation after 42 hrs by scintillation counting. It is filed as functional, organism-based. The following applies: for IC50: K1, 42 h.

In another experiment the test system is MCF7. The experiment can be described thus: Cytotoxicity against human MCF7 cells by SRB assay. The format is functional, cell-based. In a few lines: (§1)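 Colorimetric growth assay following the Skehan method, run on three human lines: KB (oral epidermal carcinoma), MCF7 (breast adenocarcinoma) and NCI-H187 (small cell lung).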
For a further experiment, the system named is NCI-H187. The experiment can be described thus: Cytotoxicity against human NCI-H187 cells by SRB assay. The format is functional, cell-based. In a few lines: as §1
For the next experiment, the system named is KB. The experiment can be described thus: Cytotoxicity against human KB cells by SRB assay. The format is functional, cell-based. The essentials: as §1
On the technique in general: In SRB staining, fixed cells bind dye roughly in proportion to their protein.

Regarding `CC(=O)OC[C@@]12[C@H](OC(C)=O)[C@@H](OC(C)=O)[C@@H]3[C@@H](OC(C)=O)[C@@]14O[C@@]3(C)COC(=O)c1cccnc1[C@@H](C)[C@H](C)C(=O)O[C@@H]([C@H](OC(C)=O)[C@@H]2OC(=O)c1ccccc1)[C@]4(C)O`, the outcome in the experiment with Plasmodium falciparum was inactive.

Regarding `CC(=O)OC[C@]12[C@H](OC(C)=O)[C@H](OC(C)=O)[C@@H]3[C@@H](OC(C)=O)[C@@]14O[C@@]3(C)COC(=O)c1cccnc1C(C)C(C)C(=O)O[C@@H]([C@H](OC(C)=O)[C@@H]2OC(=O)c1ccccc1)[C@]4(C)O` (some centres undefined), the outcome in the experiment on Plasmodium falciparum was inactive.

For the compound `CC(=O)OC[C@@]12[C@H](OC(C)=O)[C@H](OC(C)=O)[C@@H]3[C@@H](OC(=O)c4ccccc4)[C@@]14O[C@@]3(C)COC(=O)c1cccnc1CC[C@H](C)C(=O)O[C@@H]([C@H](OC(C)=O)[C@@H]2OC(=O)c1ccccc1)[C@]4(C)O`, the IC50 – broadly, the point on the concentration scale where inhibition reaches its midpoint – with Plasmodium falciparum was 2.5 µM.

On to `CC(=O)OC[C@@]12[C@H](OC(C)=O)[C@H](OC(C)=O)[C@@H]3[C@@H](OC(=O)c4ccccc4)[C@@]14O[C@@]3(C)COC(=O)c1cccnc1CC[C@H](C)C(=O)O[C@@H]([C@H](OC(C)=O)[C@@H]2OC(C)=O)[C@]4(C)O`, for which the outcome with MCF7 and in the experiment with NCI-H187 was inactive. Further, the IC50 in the experiment on Plasmodium falciparum was 3.1 µM; with KB, 46.7 µg/mL (≈ 53.8 µM).

Consider `CC(=O)OC[C@@]12[C@H](OC(C)=O)[C@H](OC(C)=O)[C@@H]3[C@@H](OC(=O)c4ccccc4)[C@@]14O[C@@]3(C)COC(=O)c1cccnc1CC[C@](C)(OC(C)=O)C(=O)O[C@@H]([C@H](OC(C)=O)[C@@H]2OC(C)=O)[C@]4(C)O` [MEKONGENSINE], for which the result with MCF7 and with NCI-H187 was inactive. Further, the IC50 in the experiment with Plasmodium falciparum is 3.1 µM; in the experiment with KB, 28.2 µg/mL (≈ 30.5 µM).

With `CC(=O)OC[C@]12[C@H](OC(C)=O)[C@H](OC(C)=O)[C@@H]3[C@@H](OC(C)=O)[C@@]14O[C@@]3(C)COC(=O)c1cccnc1C(C)C(C)C(=O)O[C@@H]([C@H](OC(C)=O)[C@@H]2OC(C)=O)[C@]4(C)O` (some centres undefined), in the experiment with Plasmodium falciparum, the result was inactive.

In the case of `CC(=O)OC[C@@]12[C@H](OC(C)=O)[C@H](OC(C)=O)[C@@H]3[C@@H](OC(=O)c4ccccc4)[C@@]14O[C@@]3(C)COC(=O)c1cccnc1CC[C@](C)(OC(C)=O)C(=O)O[C@@H]([C@H](OC(C)=O)[C@@H]2OC(=O)c1ccccc1)[C@]4(C)O`, the IC50 with Plasmodium falciparum was determined as 3.5 µM.

With `CC(=O)OC[C@@]12[C@H](OC(C)=O)[C@@H](OC(C)=O)[C@@H]3[C@@H](OC(=O)c4ccccc4)[C@@]14O[C@@]3(C)COC(=O)c1cccnc1CC[C@](C)(OC(C)=O)C(=O)O[C@@H]([C@H](OC(C)=O)[C@@H]2OC(C)=O)[C@]4(C)O`, in the experiment with Plasmodium falciparum, the IC50 came out at 3.9 µM.
